What was measured:
[1] = molecular target: Cathepsin D (Homo sapiens, UniProt P07339); test: Inhibition of human recombinant CatD using Mca-GKPILFFRLK(DNP)-dR-NH2 as substrate after 1 hr by fluorescence analysis
[2] = test system: MDR1 (human); test: Apparent permeability across MDCK cells expressing human MDR1 at 5 uM after 2 hrs by LC-MS analysis; format: ADME, cell-based, Canis lupus familiaris; conditions: dog
Procedure, shortened: (§1)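 MDCK cells retrovirally transduced with human MDR1, seeded on transwells ≥3 days; bidirectional transport at 5 μM, 2 h, 37 °C, LC/MS quantitation. Papp = (dQ/dt)/(A·C0), A 0.11 cm2; ER = Papp B>A / Papp A>B. Means of at least three experiments.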

[3] = molecular target: Beta-secretase 1 (Homo sapiens, UniProt P56817)
[4] = test system: MDR1 (human); test: Efflux ratio of permeability from basolateral to apical over apical to basolateral side of MDCK cells expressing human MDR1 at 5 uM after 2 hrs by LC/MS analysis; format: ADME, cell-based, Canis lupus familiaris; conditions: dog; procedure, shortened: as §1
[5] = molecular target: Cytochrome P450 3A4 (Homo sapiens, UniProt P08684); test: Inhibition of CYP3A4; format: ADME
Chain of Cytochrome P450 3A4 (P08684 whole entry): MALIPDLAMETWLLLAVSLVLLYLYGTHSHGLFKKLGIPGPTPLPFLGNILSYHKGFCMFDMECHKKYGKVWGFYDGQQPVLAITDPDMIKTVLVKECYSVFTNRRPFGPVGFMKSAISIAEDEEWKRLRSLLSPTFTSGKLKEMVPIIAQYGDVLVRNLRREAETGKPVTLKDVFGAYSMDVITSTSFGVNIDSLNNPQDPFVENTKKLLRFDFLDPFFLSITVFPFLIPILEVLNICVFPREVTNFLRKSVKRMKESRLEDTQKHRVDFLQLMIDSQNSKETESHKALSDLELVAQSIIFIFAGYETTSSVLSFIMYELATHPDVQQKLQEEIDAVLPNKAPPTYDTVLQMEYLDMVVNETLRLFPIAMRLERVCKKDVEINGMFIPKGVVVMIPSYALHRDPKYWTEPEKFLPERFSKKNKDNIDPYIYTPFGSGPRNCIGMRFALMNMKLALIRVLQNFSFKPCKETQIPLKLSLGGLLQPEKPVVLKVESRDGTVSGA

Chain of Beta-secretase 1 (P56817 whole entry): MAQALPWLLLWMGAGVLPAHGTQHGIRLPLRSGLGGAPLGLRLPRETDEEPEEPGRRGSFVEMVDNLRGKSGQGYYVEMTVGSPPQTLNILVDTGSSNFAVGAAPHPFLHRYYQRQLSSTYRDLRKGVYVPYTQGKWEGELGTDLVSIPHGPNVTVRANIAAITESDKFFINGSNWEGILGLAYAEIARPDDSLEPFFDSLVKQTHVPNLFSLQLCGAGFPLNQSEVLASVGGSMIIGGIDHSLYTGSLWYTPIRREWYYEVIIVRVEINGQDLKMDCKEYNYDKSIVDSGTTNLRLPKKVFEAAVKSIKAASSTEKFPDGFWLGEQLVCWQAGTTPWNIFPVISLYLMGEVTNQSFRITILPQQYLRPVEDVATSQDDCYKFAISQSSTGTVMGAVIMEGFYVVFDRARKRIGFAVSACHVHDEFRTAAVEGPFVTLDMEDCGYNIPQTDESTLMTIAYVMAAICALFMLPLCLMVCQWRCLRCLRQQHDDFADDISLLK
Chain of Cathepsin D (P07339 65-162 limits assumed): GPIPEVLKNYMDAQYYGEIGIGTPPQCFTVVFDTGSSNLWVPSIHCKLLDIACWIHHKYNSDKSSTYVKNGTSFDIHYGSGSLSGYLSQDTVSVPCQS
Chain of Cathepsin D (P07339 169-412 limits assumed): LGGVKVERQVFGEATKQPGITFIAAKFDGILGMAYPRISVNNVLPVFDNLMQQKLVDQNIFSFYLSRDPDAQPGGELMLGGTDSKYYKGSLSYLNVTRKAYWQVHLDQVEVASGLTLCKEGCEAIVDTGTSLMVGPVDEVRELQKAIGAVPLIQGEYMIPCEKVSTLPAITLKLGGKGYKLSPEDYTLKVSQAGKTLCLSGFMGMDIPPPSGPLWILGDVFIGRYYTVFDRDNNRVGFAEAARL

| Compound | IC50 [1] | Papp at 2 h, 5 µM [2] | IC50 [3] | efflux ratio at 2 h, 5 µM [4] | IC50 [5] |
| --- | --- | --- | --- | --- | --- |
| CCOC[C@H](Oc1cc(C[C@@H]2CS(=O)(=O)C[C@H](NCc3cccc(C(C)(C)C)c3)[C@H]2O)cc(F)c1N)C(F)(F)F | 1230 nM | 8 ×10⁻⁶ cm/s |  |  |  |
| CC(C)(C)c1cccc(CN[C@H]2CS(=O)(=O)C[C@@H](Cc3cc(F)c(N)c(C4CC4)c3)[C@@H]2O)c1 | 1740 nM | 16 ×10⁻⁶ cm/s | 94 nM | 3 |  |
| C[C@@H](Oc1cc(C[C@@H]2CS(=O)(=O)C[C@H](NCc3cccc(C(C)(C)C)c3)[C@H]2O)cc(F)c1N)C(F)(F)F | 480 nM | 10 ×10⁻⁶ cm/s | 3 nM | 5 |  |
| CC(C)(C)c1ccnc(CN[C@H]2CS(=O)(=O)C[C@@H](Cc3cc(F)c(N)c(OC(C(F)(F)F)C(F)(F)F)c3)[C@@H]2O)c1 | 3070 nM | 38 ×10⁻⁶ cm/s | 68 nM | 17 | 400 nM |
| CC(C)(C)c1cccc(CN[C@H]2CS(=O)(=O)C[C@@H](Cc3cc(F)c(N)c(OC4COC4)c3)[C@@H]2O)c1 | 1150 nM | 23 ×10⁻⁶ cm/s |  |  |  |
| CC(C)(C)Cn1cc(CN[C@H]2CS(=O)(=O)C[C@@H](Cc3cc(F)c(N)c(OC(C(F)(F)F)C(F)(F)F)c3)[C@@H]2O)cn1 | 2810 nM | 16 ×10⁻⁶ cm/s | 36 nM | 46 | 6700 nM |
| CC(C)(C)Cc1cc(CN[C@H]2CS(=O)(=O)C[C@@H](Cc3cc(F)c(N)c(OC(C(F)(F)F)C(F)(F)F)c3)[C@@H]2O)no1 | 510 nM | 20 ×10⁻⁶ cm/s | 7 nM | 8 | 400 nM |
| CC(C)(C)c1cccc(CN[C@H]2CS(=O)(=O)C[C@@H](Cc3ccc4[nH]ccc4c3)[C@@H]2O)c1 (racemic) | 5530 nM | 10 ×10⁻⁶ cm/s | 2750 nM | 3 |  |
| CCc1c[nH]c2ccc(C[C@@H]3CS(=O)(=O)C[C@H](NCc4cccc(C(C)(C)C)c4)[C@H]3O)cc12 (racemic) | 2480 nM |  | 200 nM |  |  |
| COCCOC[C@@H](Oc1cc(C[C@@H]2CS(=O)(=O)C[C@H](NCc3cccc(C(C)(C)C)c3)[C@H]2O)cc(F)c1N)C(F)(F)F | 250 nM | 12 ×10⁻⁶ cm/s |  |  |  |
| CCCc1n[nH]c2ccc(C[C@@H]3CS(=O)(=O)C[C@H](NCc4cccc(C(C)(C)C)c4)[C@H]3O)cc12 (racemic) | 1630 nM | 30 ×10⁻⁶ cm/s | 220 nM | 49 |  |
| CC(F)(F)c1cccc(CN[C@H]2CS(=O)(=O)C[C@@H](Cc3cc(F)c(N)c(Br)c3)[C@@H]2O)c1 | 4160 nM | 28 ×10⁻⁶ cm/s |  | 4 |  |
| CC(C)(C)c1cccc(CN[C@H]2CS(=O)(=O)C[C@@H](Cc3ccc4[nH]cc(CC(F)(F)F)c4c3)[C@@H]2O)c1 (racemic) | 1490 nM | 2.5 ×10⁻⁶ cm/s | 120 nM | 7 |  |
| COCCOc1cc(C[C@@H]2CS(=O)(=O)C[C@H](NCc3cccc(C(C)(C)C)c3)[C@H]2O)cc(F)c1N | 3980 nM | 25 ×10⁻⁶ cm/s |  |  |  |
| CC(C)(C)c1cccc(CN[C@H]2CS(=O)(=O)C[C@@H](Cc3cc(F)c(N)c(OCCF)c3)[C@@H]2O)c1 | 2000 nM | 26 ×10⁻⁶ cm/s | 43 nM | 16 |  |
| CC(C)(O)c1cccc(CN[C@H]2CS(=O)(=O)C[C@@H](Cc3cc(F)c(N)c(OC(C(F)(F)F)C(F)(F)F)c3)[C@@H]2O)c1 | 1320 nM | 11 ×10⁻⁶ cm/s | 2 nM | 30 | 2100 nM |
| CC(C)Oc1cc(C[C@@H]2CS(=O)(=O)C[C@H](NCc3cccc(C(C)(C)C)c3)[C@H]2O)cc(F)c1N | 2220 nM | 14 ×10⁻⁶ cm/s | 43 nM | 3 |  |
| CC(C)(C)c1cccc(CN[C@H]2CS(=O)(=O)C[C@@H](Cc3ccc(N)c(OC(F)(F)F)c3)[C@@H]2O)c1 (racemic) | 7990 nM | 15 ×10⁻⁶ cm/s | 130 nM | 2 |  |
| CC(C)(C)c1cccc(CN[C@H]2CS(=O)(=O)C[C@@H](Cc3ccc4[nH]ncc4c3)[C@@H]2O)c1 (racemic) | 3750 nM | 23 ×10⁻⁶ cm/s | 1450 nM | 11 |  |
| CC(C)(C)c1cccc(CN[C@H]2CS(=O)(=O)C[C@@H](Cc3cc(F)c4c(c3)C3(CCC(F)(F)CC3)CN4)[C@@H]2O)c1 (racemic) | 3530 nM |  |  |  |  |
| CC(C)(C)c1cccc(CN[C@H]2CS(=O)(=O)C[C@@H](Cc3ccc(N)nc3)[C@@H]2O)c1 (racemic) | > 10000 nM | 17.4 ×10⁻⁶ cm/s | 1620 nM | 16 |  |
| CC(C)(C)O[C@H]1C[C@@H]1CN[C@H]1CS(=O)(=O)C[C@@H](Cc2cc(F)c(N)c(OC(C(F)(F)F)C(F)(F)F)c2)[C@@H]1O (mixture of isomers) | 3710 nM |  | > 10000 nM | 4 |  |

| Compound | IC50 [1] | Papp at 2 h, 5 µM [2] | IC50 [3] | efflux ratio at 2 h, 5 µM [4] | IC50 [5] |
| --- | --- | --- | --- | --- | --- |
| CC(C)(C)c1cccc(CN[C@H]2CS(=O)(=O)C[C@@H](Cc3cc(F)c(N)c(OCCC(F)(F)F)c3)[C@@H]2O)c1 | 2400 nM | 12 ×10⁻⁶ cm/s | 75 nM | 4 |  |
| CCCOc1cc(CC2CS(=O)(=O)CC(NCc3cccc(C(C)(C)C)c3)[C@H]2O)cc(F)c1N (single isomer, unassigned) | 2220 nM | 7 ×10⁻⁶ cm/s | 56 nM | 3 |  |
| CCCOc1cccc(C[C@@H]2CS(=O)(=O)C[C@H](NCc3cccc(C(C)(C)C)c3)[C@H]2O)c1 (relative stereo) | 290 nM | 2 ×10⁻⁶ cm/s | 670 nM | 1 |  |
| CC(C)(C)c1cccc(CN[C@H]2CS(=O)(=O)C[C@@H](Cc3ccc4[nH]cc(CC(F)F)c4c3)[C@@H]2O)c1 (racemic) | 1220 nM | 6 ×10⁻⁶ cm/s |  | 8 |  |
| CC(C)(C)c1cccc(CN[C@H]2CS(=O)(=O)C[C@@H](Cc3cc(O)c(N)c(F)c3)[C@@H]2O)c1 | 540 nM | 14 ×10⁻⁶ cm/s | 120 nM | 27 |  |
| CC(C)(C)c1cccc(CN[C@H]2CS(=O)(=O)C[C@@H](Cc3cc(F)c(N)c(OC4CCC4)c3)[C@@H]2O)c1 | 390 nM | 6 ×10⁻⁶ cm/s | 11 nM | 3 |  |
| CC(C)(C)c1cccc(CN[C@H]2CS(=O)(=O)C[C@@H](Cc3cc(F)c(N)c(-c4ccoc4)c3)[C@@H]2O)c1 | 510 nM | 3 ×10⁻⁶ cm/s | 150 nM | 2 |  |
| Nc1c(F)cc(C[C@@H]2CS(=O)(=O)C[C@H](N)[C@H]2O)cc1OC(C(F)(F)F)C(F)(F)F | > 10000 nM | 13 ×10⁻⁶ cm/s | > 10000 nM | 17 |  |
| CC(C)(C)c1cccc(CN[C@H]2CS(=O)(=O)C[C@@H](Cc3cc(F)c(N)c(C[C@H](O)C(F)(F)F)c3)[C@@H]2O)c1 | 1050 nM | 13 ×10⁻⁶ cm/s |  |  |  |
| CC(C)(C)c1cccc(CN[C@H]2CS(=O)(=O)C[C@@H](Cc3ccc(N)c(OCC(F)(F)F)c3)[C@@H]2O)c1 | 4370 nM | 23 ×10⁻⁶ cm/s | 36 nM | 3 |  |
| CCCc1cc(C[C@@H]2CS(=O)(=O)C[C@H](NCc3cccc(C(C)(C)C)c3)[C@H]2O)cc(F)c1N | 1390 nM | 7 ×10⁻⁶ cm/s | 130 nM | 2 |  |
| CC(C)(C)c1cccc(CN[C@H]2CS(=O)(=O)C[C@@H](Cc3cc(F)c(N)c(CCC(F)(F)F)c3)[C@@H]2O)c1 | 980 nM | 11 ×10⁻⁶ cm/s | 130 nM | 3 |  |
| CC(C)(C)c1cccc(CN[C@H]2CS(=O)(=O)C[C@@H](Cc3cc(F)c(N)c(-c4cc[nH]n4)c3)[C@@H]2O)c1 (racemic) | 600 nM | 20 ×10⁻⁶ cm/s | 28 nM | 17 |  |
| CC1(C)OCc2ccc(CN[C@H]3CS(=O)(=O)C[C@@H](Cc4cc(F)c(N)c(OC(C(F)(F)F)C(F)(F)F)c4)[C@@H]3O)cc21 | 1510 nM | 21 ×10⁻⁶ cm/s |  |  | 700 nM |
| CN(C)CC(=O)Nc1ccc(C[C@@H]2CS(=O)(=O)C[C@H](NCc3cccc(C(C)(C)C)c3)[C@H]2O)cc1F | > 10000 nM | 6 ×10⁻⁶ cm/s |  |  |  |
| CCOC[C@@H](Oc1cc(C[C@@H]2CS(=O)(=O)C[C@H](NCc3cccc(C(C)(C)C)c3)[C@H]2O)cc(F)c1N)C(F)(F)F | 230 nM | 11 ×10⁻⁶ cm/s |  |  |  |
| CC(C)(C)c1cccc(CN[C@H]2CS(=O)(=O)C[C@@H](Cc3cc(F)c(N)c(-c4ccco4)c3)[C@@H]2O)c1 | 360 nM | 2 ×10⁻⁶ cm/s | 79 nM | 2 |  |
| CCc1cc(C[C@@H]2CS(=O)(=O)C[C@H](NCc3cccc(C(C)(C)C)c3)[C@H]2O)cc(F)c1NC(=O)CN(C)C | > 10000 nM | 13 ×10⁻⁶ cm/s |  |  |  |
| CO[C@@H](Cc1cc(C[C@@H]2CS(=O)(=O)C[C@H](NCc3cccc(C(C)(C)C)c3)[C@H]2O)cc(F)c1N)C(F)(F)F | 1140 nM | 9 ×10⁻⁶ cm/s |  |  |  |
| CC(C)(C)c1cccc(CN[C@H]2CS(=O)(=O)C[C@@H](Cc3cc(F)c4c(c3)C3(CCC3)CN4)[C@@H]2O)c1 (racemic) | 80 nM | 6 ×10⁻⁶ cm/s | 560 nM | 3 |  |
| CCc1cc(C[C@@H]2CS(=O)(=O)C[C@H](NCc3cccc(C(C)(C)C)c3)[C@H]2O)cc(F)c1N | 2000 nM | 23 ×10⁻⁶ cm/s | 870 nM | 2 |  |

Reference: ChEMBL document CHEMBL2046351, “Discovery of cyclic sulfone hydroxyethylamines as potent and selective β-site APP-cleaving enzyme 1 (BACE1) inhibitors: structure-based design and in vivo reduction of amyloid β-peptides” (J Med Chem, 2012)
